Assay [1] has as its target T1, Complement C1r subcomponent (Homo sapiens, UniProt P00736).
T1 sequence (P00736 whole entry): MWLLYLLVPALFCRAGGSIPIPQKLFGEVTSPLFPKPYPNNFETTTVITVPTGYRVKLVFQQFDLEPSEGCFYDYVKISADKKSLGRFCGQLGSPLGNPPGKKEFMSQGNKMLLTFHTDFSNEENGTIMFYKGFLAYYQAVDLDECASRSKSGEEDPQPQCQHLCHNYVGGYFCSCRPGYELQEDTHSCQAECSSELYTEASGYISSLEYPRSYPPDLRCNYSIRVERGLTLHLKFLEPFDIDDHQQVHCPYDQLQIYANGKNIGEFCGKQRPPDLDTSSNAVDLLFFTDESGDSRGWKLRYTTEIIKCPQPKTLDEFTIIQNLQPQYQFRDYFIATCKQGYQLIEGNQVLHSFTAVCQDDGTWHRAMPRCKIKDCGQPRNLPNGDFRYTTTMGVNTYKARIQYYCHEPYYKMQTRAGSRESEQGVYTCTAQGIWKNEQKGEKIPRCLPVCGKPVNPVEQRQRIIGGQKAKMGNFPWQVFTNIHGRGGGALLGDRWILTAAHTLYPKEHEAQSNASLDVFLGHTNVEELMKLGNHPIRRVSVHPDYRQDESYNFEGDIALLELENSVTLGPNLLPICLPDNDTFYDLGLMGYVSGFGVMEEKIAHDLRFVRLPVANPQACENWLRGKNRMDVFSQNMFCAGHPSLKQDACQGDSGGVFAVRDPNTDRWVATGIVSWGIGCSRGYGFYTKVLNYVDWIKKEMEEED
The assay is described as follows: 50% inhibition of human C1r serine protease after 60 mins using Cbz-Gly-Arg-S-Bzl as substrate. Summed up:
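Compound (DMSO) preincubated 60 min at room temperature in 150 mM Tris pH 7.5, then substrate (1.5 mM stock Cbz-Gly-Arg-S-Bzl in DMSO/H2O 3:7), DTNB (0.75 mM stock) and purified human C1r (20 μg/mL stock, 10 mM Tris pH 7.4) added. Read kinetically at 405 nm after 30 s; no-enzyme background wells; triplicates per concentration; IC50 reported.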

Assay [2] concerns the target T1, Complement C1r subcomponent.
For assay [3], the target named is T2, Serine protease 1 (Bos taurus, UniProt P00760).
T2 sequence (P00760 whole entry): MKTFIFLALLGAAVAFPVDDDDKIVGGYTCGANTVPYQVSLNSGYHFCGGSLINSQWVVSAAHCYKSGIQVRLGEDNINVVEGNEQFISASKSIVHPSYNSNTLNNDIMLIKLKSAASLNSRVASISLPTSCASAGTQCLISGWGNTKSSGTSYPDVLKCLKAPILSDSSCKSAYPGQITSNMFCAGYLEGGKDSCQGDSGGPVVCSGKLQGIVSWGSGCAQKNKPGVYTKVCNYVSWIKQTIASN
The experiment in a line: Concentration of compound required to inhibit 50% trypsin derived from bovine pancreas. Summed up: (§1)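 Bovine pancreatic trypsin (1.25 μg) with casein 0.5 mg/mL, 20 mM dithiothreitol, 50 mM Tris-HCl pH 7.4, at various inhibitor concentrations; 60 min, 25 °C caseinolysis, colorimetric development, absorbance 595 nm. IC50 from percent inhibition versus log [inhibitor]; mean of two to four determinations, ranges within 20%.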

Assay [4] can be described thus: The compound was examined in a functional assay using erythrocyte hemolysis as a functional end point of complement inhibition. The arrangement: species or system Ovis aries; concentration or dose not given beside the values. Summed up:
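Compound added to standardized antibody-sensitized sheep erythrocyte suspension (commercial complement kit), incubated 60 min at 25 °C, centrifuged; supernatant absorbance read at 405 nm. Expressed as percent of control at 200 μM.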

The target in assay [5] is T2, Serine protease 1. The assay is described as follows: The compound was evaluated to inhibit trypsin and is expressed in IC50 (The concentration required to inhibit 50% of the enzyme). Summed up:
as §1

SMILES strings stand for the structures.

The text below walks through data of ChEMBL document CHEMBL1131375, “2-amino-4H-3,1-benzoxazin-4-ones as inhibitors of C1r serine protease” (J Med Chem, 1998).

As a reminder, the IC50 is the concentration needed to halve the response being measured.

In assay [1], `O=c1oc(Nc2ccccc2Cl)nc2ccccc12` came in with an IC50 of 8 µM.
Same read-out and setting: in the case of `O=c1oc(Nc2ccccc2OC(F)(F)F)nc2ccccc12` it was over 62.5 µM.
`CNc1nc2ccccc2c(=O)o1` registered an IC50 in assay [2] of over 62.5 µM.
`O=c1oc(Nc2ccccc2I)nc2cc(F)c(F)cc12` gave an IC50 in assay [1] of over 62.5 µM.
As for `CSc1ccccc1Nc1nc2ccccc2c(=O)o1`, in assay [2], the IC50 is over 62.5 µM.
On the same count and under the same terms, to `CC(C)c1ccc2c(=O)oc(Nc3ccccc3I)nc2c1` belongs over 62.5 µM.
On to `O=c1oc(Nc2ccccc2I)nc2cc(F)ccc12`, for which the 50% inhibitory concentration (IC50) against Serine protease 1 [3] is over 100 µM; in assay [2] it was 1.7 µM; in assay [1], 2.8 µM.
On to `O=c1oc(NCc2ccccc2I)nc2ccccc12`, for which the IC50 in assay [2] is over 62.6 µM.
As to `COc1cc2nc(Nc3ccccc3I)oc(=O)c2cc1OC`, the IC50 in assay [2] and in assay [1] was 47 µM each time.
Turning to `O=c1oc(Nc2c(Cl)cccc2Cl)nc2ccccc12`, the IC50 in assay [2] and in assay [1] was 0.9 µM in each case.
With `O=c1oc(Nc2ccccc2Br)nc2ccccc12`, the IC50 at Serine protease 1 [3] is over 100 µM; in assay [1] it was 15.2 µM.
In assay [1], `O=c1oc(Nc2ccccc2I)nc2cc(Cl)ccc12` gave an IC50 of 0.9 µM.
Still for that read-out and setting: in the case of `Cc1ccccc1Nc1nc2ccccc2c(=O)o1` it was 38 µM.
Turning to `O=c1oc(Nc2cc(Cl)ccc2Cl)nc2ccccc12`, the IC50 was over 100 µM at Serine protease 1 [3], 2 µM in assay [2] and 2 µM in assay [1]. Moreover, in assay [4], the “Hemolysis (% of control)” value is listed as 131%.
For `Cc1cccc2nc(NC(C)C)oc(=O)c12`, in assay [2], the IC50 was over 62.5 µM.
Take `N=C(N)c1ccc2cc(OC(=O)c3ccc(N=C(N)N)cc3)ccc2c1` [NAFAMOSTAT]: the IC50 on Serine protease 1 [5] is 0.017 µM.
Consider `O=c1oc(Nc2c(Cl)cccc2Cl)nc2cc(Cl)ccc12`, for which the IC50 in assay [1] stood at 0.9 µM.
Same read-out and setting: to `COc1ccc2nc(Nc3ccccc3I)oc(=O)c2c1` belongs over 62.5 µM.
In assay [2], `Cc1cccc(C)c1Nc1nc2ccccc2c(=O)o1` registered an IC50 of over 62.5 µM.
Same read-out and setting: to `O=c1oc(Nc2ccccc2I)nc2cc(C3CCCCC3)ccc12` belongs over 62.5 µM.
Turning to `Cc1ccc2c(=O)oc(Nc3ccccc3I)nc2c1`, the IC50 on Serine protease 1 [3] was over 100 µM; in assay [1] it was 1.5 µM. In assay [4], the “Hemolysis (% of control)” value was 114%.
On to `O=c1oc(Nc2ccccc2Cl)nc2cc(Cl)c(Cl)cc12`, for which, in assay [1], the IC50 was over 62.5 µM.
In turn, `Cc1ccc2nc(Nc3ccccc3I)oc(=O)c2c1` displayed an IC50 in assay [2] of over 62.5 µM.
In turn, `O=c1oc(Nc2ccccc2Cl)nc2cc([N+](=O)[O-])ccc12` had a half-inhibitory concentration (IC50) in assay [1] of over 62.5 µM.
At Serine protease 1 [3], `O=c1oc(-c2ccccc2I)nc2ccccc12` showed an IC50 of 15.3 µM. Besides, in assay [4], the “Hemolysis (% of control)” value amounted to 61%.
In turn, `O=c1oc(NCCc2ccccc2I)nc2ccccc12` showed a 50% inhibitory concentration (IC50) in assay [2] of over 62.5 µM.
As to `O=c1oc(Nc2ccccc2I)nc2cc(C(F)(F)F)ccc12`, the IC50 on Serine protease 1 [3] is over 100 µM; in assay [1], 4 µM. The “Hemolysis (% of control)” value in assay [4] is on record as 146%.
`O=c1oc(Nc2ccccc2I)nc2ccc(Cl)cc12` came in with an IC50 in assay [1] of over 62.5 µM.
As for `CN(c1nc2ccccc2c(=O)o1)c1ccccc1I`, the IC50 against Serine protease 1 [3] came out at 4.5 µM; in assay [1], 16.6 µM. For the same compound, the “Hemolysis (% of control)” value in assay [4] is given as 72%.
Consider `O=c1oc(Nc2ccccc2I)nc2ccccc12`, for which it took 14.7 µM to reach half-maximal inhibition in assay [1] (IC50).
Compound `O=c1oc(Nc2ccccc2I)nc2cccc(Cl)c12` displayed an IC50 in assay [1] of over 62.5 µM.
In assay [2], `COc1ccc2c(=O)oc(Nc3ccccc3I)nc2c1` came in with an IC50 of over 62.5 µM.
The same measure, in the same setting: to `CN(C)c1ccc2c(=O)oc(Nc3ccccc3I)nc2c1` belongs over 62.5 µM.
In assay [1], `Cc1ccc2c(=O)oc(Nc3ccccc3Cl)nc2c1` displayed an IC50 of 0.9 µM.
In assay [2], `O=c1oc(Nc2ccccc2I)nc2cc(Cl)cc(Cl)c12` showed an IC50 of over 62.5 µM.
In the case of `O=c1oc(Nc2ccccc2I)nc2cc3ccccc3cc12`, the IC50 in assay [2] is 0.2 µM; in assay [1], 16.6 µM.
Regarding `Cc1cccc2nc(Nc3ccccc3I)oc(=O)c12`, the IC50 in assay [2] is over 62.5 µM.
In the case of `O=c1oc(Nc2ccccc2I)nc2cc(Cl)c(Cl)cc12`, in assay [1], the half-maximal inhibitory concentration (IC50) is over 62.5 µM.
Turning to `O=c1oc(Nc2ccccc2Cl)nc2cc(Cl)ccc12`, the IC50 against Serine protease 1 [3] is over 100 µM; in assay [2], 0.8 µM; in assay [1] it was 0.8 µM. Also, the “Hemolysis (% of control)” value in assay [4] was found to be 138%.
In turn, `CCN(c1nc2ccccc2c(=O)o1)c1ccccc1I` registered an IC50 in assay [2] of over 62.5 µM.
The same measure, in the same setting: in the case of `Nc1nc2ccccc2c(=O)o1` it was over 62.5 µM.
Consider `O=c1oc(Nc2ccccc2I)nc2cc([N+](=O)[O-])ccc12`, for which the half-inhibitory concentration (IC50) at Serine protease 1 [3] is over 100 µM; in assay [2], 0.8 µM; in assay [1] it was 7.8 µM. Also, in assay [4], the “Hemolysis (% of control)” value was determined as 126%.
`O=c1oc(Nc2c(Cl)cccc2Cl)nc2cc(C(F)(F)F)ccc12`: the IC50 amounted to 87.1 µM against Serine protease 1 [3], 1.5 µM in assay [2] and 4.2 µM in assay [1]. Moreover, in assay [4], the “Hemolysis (% of control)” value is on record as 120%.
